Laboratory results reported in ChEMBL document CHEMBL1154185 (J Med Chem, 2009).
Activity calls are given as the source filed them.

Legend:
[1] = test system: A549; assay: Growth inhibition of proapoptotic stimuli-resistant human A549 cells after 72 hrs by MTT assay; assay type: functional, cell-based; conditions: Homo sapiens, A549, 72 h
Outline: (§1)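 Cells plated 24 h in 96-well plates (10,000-40,000 cells/mL by cell type) in MEM (5% or 10% heat-inactivated FBS; with 100 μM non-essential amino acids for WI-38 and NHDF) or RPMI 10% FBS (A549), then exposed 72 h to compound up to 100 μM; MTT reduction read at 570 nm (reference 630 nm); sextuplicate.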

[2] = Growth inhibition of proapoptotic stimuli-resistant human OE21 cells after 72 hrs by MTT assay; assay type: functional, cell-based; conditions: Homo sapiens, OE21, 72 h
[3] = test system: U-373MG ATCC; assay: Cytotoxic activity against proapoptotic stimuli-resistant human U373 cells assessed as induction of cell death at 5 uM after 72 hrs by quantitative video microscopy; assay type: functional, cell-based
Outline: (§2)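 Phase-contrast time-lapse videomicroscopy with 5 μM for 72 h vs untreated control. Growth level = cell count in last frame / first frame (0 h). Global growth ratio compares treated with control growth level. Counts done in triplicate with an interactive tool. Morphology followed over the same period.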

[4] = test system: A549; assay: Cytostatic activity against proapoptotic stimuli-resistant human A549 cells at 5 uM after 72 hrs by quantitative video microscopy; assay type: functional, cell-based; outline: as §2
[5] = test system: U-373MG ATCC; assay: Cytostatic activity against proapoptotic stimuli-resistant human U373 cells at 5 uM after 72 hrs by quantitative video microscopy; assay type: functional, cell-based; outline: as §2
[6] = Growth inhibition of proapoptotic stimuli-sensitive human Hs683 cells after 72 hrs by MTT assay; assay type: functional, cell-based, Hs 683; conditions: Homo sapiens, Hs 683, 72 h
Outline: (§3)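 MTT assay. Cells were plated at 10,000–40,000 cells/mL and left 24 h to attach, then exposed to compound for 72 h (untreated controls). Formazan was read at 570 nm (reference 630 nm). Tested up to 10 μM (first panel) or up to 100 μM (second panel). Sextuplicate. U373 grown in MEM + 5% FBS; Hs683, SK-MEL-28 and B16F10 in RPMI + 10% FBS.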

[7] = Growth inhibition of proapoptotic stimuli-resistant human U373 cells after 72 hrs by MTT assay; assay type: functional, cell-based, U-373MG ATCC; conditions: Homo sapiens, U373 MG, 72 h; outline: as §3
[8] = test system: SK-MEL-28; assay: Growth inhibition of proapoptotic stimuli-resistant human SK-MEL-28 cells after 72 hrs by MTT assay; assay type: functional, cell-based; conditions: Homo sapiens, SK-MEL-28, 72 h; outline: as §3
[9] = test system: B16-F10; assay: Growth inhibition of proapoptotic stimuli-sensitive mouse B16F10 cells after 72 hrs by MTT assay; assay type: functional, cell-based; conditions: Mus musculus, B16-F10, 72 h; outline: as §3
[10] = Growth inhibition of human WI38 cells after 72 hrs by MTT assay; assay type: cell-based; conditions: WI-38, 72 h; outline: as §1
[11] = Growth inhibition of human WS1 cells after 72 hrs by MTT assay; assay type: cell-based; conditions: WS1, 72 h; outline: as §1
[12] = test system: NHDF; assay: Growth inhibition of human NHDF after 72 hrs by MTT assay; assay type: cell-based; outline: as §1
[13] = test system: A549; assay: Cytotoxic activity against proapoptotic stimuli-resistant human A549 cells assessed as induction of cell death at 5 uM after 72 hrs by quantitative video microscopy; assay type: functional, cell-based; outline: as §2
[14] = Reduction in mitosis occurrence in proapoptotic stimuli-resistant human U373 cells at 5 uM after 72 hrs by quantitative video microscopy; assay type: functional, U-373MG ATCC; set-up: scale not given: the % may be the effect or the level left
Outline: (§4)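 Cells treated 72 h with 5 μM compound and filmed by computer-assisted phase-contrast videomicroscopy; mitoses counted within a 2 mm² frame over the 72 h observation period, compared with untreated control.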

[15] = test system: A549; assay: Reduction in mitosis occurrence in proapoptotic stimuli-resistant human A549 cells at 5 uM after 72 hrs by quantitative video microscopy; assay type: functional; set-up: scale not given: the % may be the effect or the level left; outline: as §4
[16] = test system: U-373MG ATCC; assay: Inhibition of cytokinesis in proapoptotic stimuli-resistant human U373 cells at 5 uM after 72 hrs by quantitative video microscopy; assay type: functional, cell-based
Outline: (§5)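 Quantitative videomicroscopy with 5 μM for 72 h. Mitoses counted within a 2 mm² frame over the 72 h observation. Single cells in treated colonies were tracked at high magnification to follow mitosis and cytokinesis over time.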

[17] = test system: A549; assay: Inhibition of cytokinesis in proapoptotic stimuli-resistant human A549 cells at 5 uM after 72 hrs by quantitative video microscopy; assay type: functional, cell-based; outline: as §5
[18] = test system: U-373MG ATCC; assay: Increase in polymerized actin levels in proapoptotic stimuli-resistant human U373 cells at 5 uM after 6 hrs by fluorescence microscopy; assay type: functional, cell-based
Outline: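 U373 cells, untreated or exposed to 5 μM for 6 h, stained and imaged by computer-assisted fluorescence microscopy. Fibrillar (polymerized) actin labelled with Alexa Fluor488-phallacidin (green); globular actin with Alexa Fluor594-DNase I (red).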

[19] = test system: A549; assay: Increase in polymerized actin levels in proapoptotic stimuli-resistant human A549 cells at 5 uM after 6 hrs by fluorescence microscopy; assay type: functional, cell-based
[20] = test system: U-373MG ATCC; assay: Inhibition of cell migration of proapoptotic stimuli-resistant human U373 cells at 5 uM by quantitative video microscopy; assay type: functional, cell-based
Outline: (§6)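 Quantitative videomicroscopy of cells untreated or given 0.5 or 5 μM. Migration scored as MRDO, the greatest linear distance each single cell travels from its origin, over 12 or 24 h of observation. Means ± SEMs.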

[21] = test system: A549; assay: Inhibition of cell migration of proapoptotic stimuli-resistant human A549 cells at 5 uM by quantitative video microscopy; assay type: functional, cell-based; outline: as §6
[22] = test system: U-373MG ATCC; assay: Reduction of colony formation in undifferentiated proapoptotic stimuli-resistant human U373 cells at 0.5 uM under anchorage-independent culture conditions by quantitative video microscopy; assay type: functional, cell-based
[23] = test system: U-373MG ATCC; assay: Reduction of colony formation in undifferentiated proapoptotic stimuli-resistant human U373 cells at 5 uM under anchorage-independent culture conditions by quantitative video microscopy; assay type: functional, cell-based
[24] = test system: A549; assay: Reduction of colony formation in undifferentiated proapoptotic stimuli-resistant human A549 cells at 5 uM under anchorage-independent culture conditions by quantitative video microscopy; assay type: functional, cell-based
Outline: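 Soft-agar (anchorage-independent) culture of A549 cells, without or with 5 μM, for 38 days after plating. Colonies counted in three 0.4 mm² areas per condition, experiment in hexaplicate. Means ± SEMs.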

[25] = test system: U-373MG ATCC; assay: Induction of non-apoptotic cell death in human U373 cells at 50 uM after 72 hrs by annexin-V/propidium iodide staining based flow cytometry; assay type: functional
Outline: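 Flow cytometry with annexin-V/propidium iodide double staining after 72 h. U373 given 0, 5 or 50 μM; MCF-7 treated 72 h with a 1 μM pro-apoptotic positive control. Early apoptosis = AV+/PI−, late = AV+/PI+, non-apoptotic death = AV−/PI+. Means ± SEMs.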

[26] = Toxicity in iv dosed mouse administered once daily for 5 consecutive days measured after 28 days; assay type: organism-based; conditions: in vivo
Outline: (§7)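 Healthy mice given compound i.v. (tail vein) in 50 μL saline once daily for 5 consecutive days (Monday-Friday) at 5, 10, 20, 40 or 80 mg/kg; 3 mice per group; body weight and survival followed over 28 days; MTD defined as dose just below lowest dose killing at least one mouse; means ± SEM.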

[27] = test system: B16-F10; assay: Antitumor activity against mouse B16F10 cells implanted in B6D2F1 mouse assessed as increase in mouse survival at 40 mg/kg, iv administered thrice weekly for 3 consecutive weeks starting from 5th day post tumor grafting; assay type: functional, organism-based; set-up: dose 40 mg/kg
Outline: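 Female B6D2F1 mice (17-19 g) received stereotactic brain implants of B16F10 melanoma cells, all on the same day. Treatment started on day 5 post-graft: 40 mg/kg i.v. (tail vein) in 50 μL, Mon/Wed/Fri for 3 consecutive weeks. Controls received 50 μL saline i.v.; the reference arm got cisplatin 5 mg/kg i.p. on the same schedule. 11 mice per group; survival analysed.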

[28] = test system: B16-F10; assay: Antitumor activity against mouse B16F10 cells implanted in iv dosed B6D2F1 mouse assessed as active dose increasing mouse survival administered thrice weekly for 3 consecutive weeks starting from 5th day post tumor grafting; assay type: functional
[29] = test system: Mus musculus; assay: Toxicity in iv dosed mouse assessed as reduction of body weight at 5 to 80 mg/kg, iv administered once daily for 5 consecutive days measured after 28 days; assay type: organism-based; set-up: dose 5-80 mg/kg, route intravenous; conditions: in vivo, 672 h; outline: as §7
[30] = test system: U-373MG ATCC; assay: Increase in actin cytoskeleton rigidity in proapoptotic stimuli-resistant human U373 cells at 5 uM after 6 hrs by fluorescence microscopy
[31] = test system: A549; assay: Reduction of colony formation in undifferentiated proapoptotic stimuli-resistant human A549 cells at 5 uM under anchorage-independent culture conditions by quantitative video microscopy

Structure (SMILES): O[C@H]1[C@H]2c3cc4c(cc3CN3CCC(=C[C@@H]1O)[C@H]23)OCO4 [LYCORINE]
- IC50 [1]: 4.3 µM
- IC50 [2]: 5.1 µM
- Activity [3]: inactive
- Activity [4]: Active
- Activity [5]: Active
- IC50 [6]: 6.7 µM
- IC50 [7]: 7.6 µM
- IC50 [8]: 8.5 µM
- IC50 [9]: 6.3 µM
- IC50 [10]: > 100 µM
- IC50 [11]: > 100 µM
- IC50 [12]: > 100 µM
- Activity [13]: inactive
- Activity [14]: >=90%
- Activity [15]: >=90%
- Activity [16]: Active
- Activity [17]: Active
- Activity [18]: Active
- Activity [19]: Active
- Activity [20]: Active
- Activity [21]: Active
- Activity [22]: Active
- Activity [23]: Active
- Activity [24]: Active
- Activity [25]: Active
- MTD at 672 h [26]: > 80 mg/kg
- Activity [27]: Active
- Dose [28]: 40 mg/kg
- Activity [29]: Non-toxic
- Activity [30]: Active
- Activity [31]: Active
